Results on 32 molecules are retold here after ChEMBL document CHEMBL4325914, “Design and Evaluation of Potent EGFR Inhibitors through the Incorporation of Macrocyclic Polyamine Moieties into the 4-Anilinoquinazoline Scaffold” (J Med Chem, 2018).

Data set [1] has as its system L929. Briefly: Cytotoxicity against mouse L929 cells assessed as cell growth inhibition after 72 hrs by MTT assay. Type of data set: cell-based. Particulars: L929, 72 h.
For data set [2], the system named is A549. The data set can be described thus: cells. Type of data set: functional, cell-based. Particulars: Homo sapiens, A549, 72 h.
The subject of data set [3] is A549. The data set can be described thus: Cytotoxicity against human A549 cells assessed as effect on intracellular ATP levels at 6 uM after 24 hrs by luciferase-luciferin based assay. Type of data set: functional, cell-based. The essentials:
(§1)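 A549 cells were plated at 4000 per well and allowed to settle 12 h. They were then exposed to compound or DMSO for 24 h or 72 h. Medium was removed and reconstituted luciferase-luciferin reagent added. Luminescence was read within 1 min and converted to ATP concentration from a reference plot. Each concentration was run in quadruplicate.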

In data set [4] the test system is A549. Briefly: Cytotoxicity against human A549 cells assessed as effect on intracellular ATP levels at 0 to 2 uM after 24 hrs by luciferase-luciferin based assay. Format: functional, cell-based. The essentials: as §1
Data set [5] has as its system A549. Briefly: Induction of apoptosis in human A549 cells assessed as late apoptotic cells at 8 uM after 72 hrs by FITC-annexin V/propidium iodide-double staining based flow cytometry (reference value: 6.59%). Type of data set: functional. (In general: In flow cytometry, cells or beads pass a laser one at a time.)
The nature of data set [6]: in vitro. Particulars: mouse, L929 cells.
Data set [7] deals with A549. The data set can be described thus: Induction of apoptosis in human A549 cells assessed as early apoptotic cells at 8 uM after 72 hrs by FITC-annexin V/propidium iodide-double staining based flow cytometry (reference value: 9.38%). Type of data set: functional.
The test system of data set [8] is A-431. Briefly: cells. Type of data set: functional, cell-based. Particulars: Homo sapiens, A-431, 72 h.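 Also: antiproliferative activity measured with an MTT assay.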
For data set [9], the target named is Epidermal growth factor receptor (Homo sapiens, UniProt P00533).
In data set [10] the test system is A549. The data set can be described thus: Cytotoxicity against human A549 cells assessed as reduction in intracellular ATP levels at 8 uM after 24 hrs by luciferase-luciferin based assay. Format: functional, cell-based. In outline:
as §1

Data set [11] has as its target Epidermal growth factor receptor (Homo sapiens, UniProt P00533, T790M).
Data set [12] deals with A549. The data set can be described thus: Cytotoxicity against human A549 cells assessed as depletion of intracellular ATP levels at 8 uM after 72 hrs by luciferase-luciferin based assay. Format: functional, cell-based. In outline:
as §1

Data set [13] deals with Receptor tyrosine-protein kinase erbB-2 (Homo sapiens, UniProt P04626). Briefly: Inhibition of wild type human N-terminal His-tagged HER2 cytoplasmic domain (676 to 1255 residues) expressed in baculovirus expression system after 1 hr in presence of ULight-labeled peptide substrate and ATP by LANCE ultra kinase assay.
Data set [14] is described as follows: Toxicity in human A549 cells xenografted BALB/c nude mouse assessed as effect on body weight at 30 mg/kg, ig administered every 2 days for 19 days. Format: organism-based. Particulars: in vivo, po. In outline:
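Female six-week-old BALB/c nude mice received 2.0 × 10^6 A549 cells subcutaneously. Dosing began at mean tumor size 200-400 mm3. 21 mice were randomized to vehicle (water, 30 mL/kg) or drug (30 mg/kg), both intragastric, every 2 days for 19 days. Body weight was recorded. Tumors were caliper-measured twice weekly (V = length × width²/2) and weighed at the end.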

Data set [15] has as its system A549. The data set can be described thus: Cytotoxicity against human A549 cells assessed as depletion of intracellular ATP levels at 2 uM after 72 hrs by luciferase-luciferin based assay. Type of data set: functional, cell-based. The essentials: as §1
Data set [16] concerns A549. The data set can be described thus: Induction of apoptosis in human A549 cells assessed as early apoptotic cells at 4 uM after 72 hrs by FITC-annexin V/propidium iodide-double staining based flow cytometry (reference value: 9.38%). Type of data set: functional.
For data set [17], the system named is A549. Briefly: Induction of apoptosis in human A549 cells assessed as late apoptotic cells at 4 uM after 72 hrs by FITC-annexin V/propidium iodide-double staining based flow cytometry (reference value: 6.59%). Format: functional.
The test system of data set [18] is A549. Briefly: Induction of apoptosis in human A549 cells assessed as early apoptotic cells at 1 uM after 72 hrs by FITC-annexin V/propidium iodide-double staining based flow cytometry (reference value: 9.38%). Type of data set: functional.
In data set [19] the test system is A549. The data set can be described thus: Induction of apoptosis in human A549 cells after 72 hrs by FITC-annexin V/propidium iodide-double staining based flow cytometry. Format: functional, cell-based.
Data set [20] relates to A549. Briefly: Antitumor activity against human A549 cells xenografted in BALB/c nude mouse assessed as tumor necrosis at 30 mg/kg, ig administered every 2 days for 19 days by hematoxylin/eosin-staining based histological analysis. Type of data set: functional, organism-based. In general terms: A xenograft is tissue or cells of one species grown in another, often human tumour cells in immunodeficient mice.

Data set [21] relates to A549. The data set can be described thus: animal or person. Type of data set: functional, Homo sapiens. Particulars: Mus musculus, A549, po, read-out: TGI.
The subject of data set [22] is A549. Briefly: Induction of apoptosis in human A549 cells assessed as late apoptotic cells at 1 uM after 72 hrs by FITC-annexin V/propidium iodide-double staining based flow cytometry (reference value: 6.59%). Type of data set: functional.

pIC50: −log10 of the molar value. The source made the active and inactive calls. The rule behind the calls is not given here.

Broadly, the pIC50 is −log10 of the IC50, conventionally taken in molar units. Broadly, the inhibition is the change of the read-out against control, counted positive when it falls. A high value points to a response far below the control.

Sequence of Epidermal growth factor receptor (Homo sapiens, UniProt P00533) (P00533 whole entry): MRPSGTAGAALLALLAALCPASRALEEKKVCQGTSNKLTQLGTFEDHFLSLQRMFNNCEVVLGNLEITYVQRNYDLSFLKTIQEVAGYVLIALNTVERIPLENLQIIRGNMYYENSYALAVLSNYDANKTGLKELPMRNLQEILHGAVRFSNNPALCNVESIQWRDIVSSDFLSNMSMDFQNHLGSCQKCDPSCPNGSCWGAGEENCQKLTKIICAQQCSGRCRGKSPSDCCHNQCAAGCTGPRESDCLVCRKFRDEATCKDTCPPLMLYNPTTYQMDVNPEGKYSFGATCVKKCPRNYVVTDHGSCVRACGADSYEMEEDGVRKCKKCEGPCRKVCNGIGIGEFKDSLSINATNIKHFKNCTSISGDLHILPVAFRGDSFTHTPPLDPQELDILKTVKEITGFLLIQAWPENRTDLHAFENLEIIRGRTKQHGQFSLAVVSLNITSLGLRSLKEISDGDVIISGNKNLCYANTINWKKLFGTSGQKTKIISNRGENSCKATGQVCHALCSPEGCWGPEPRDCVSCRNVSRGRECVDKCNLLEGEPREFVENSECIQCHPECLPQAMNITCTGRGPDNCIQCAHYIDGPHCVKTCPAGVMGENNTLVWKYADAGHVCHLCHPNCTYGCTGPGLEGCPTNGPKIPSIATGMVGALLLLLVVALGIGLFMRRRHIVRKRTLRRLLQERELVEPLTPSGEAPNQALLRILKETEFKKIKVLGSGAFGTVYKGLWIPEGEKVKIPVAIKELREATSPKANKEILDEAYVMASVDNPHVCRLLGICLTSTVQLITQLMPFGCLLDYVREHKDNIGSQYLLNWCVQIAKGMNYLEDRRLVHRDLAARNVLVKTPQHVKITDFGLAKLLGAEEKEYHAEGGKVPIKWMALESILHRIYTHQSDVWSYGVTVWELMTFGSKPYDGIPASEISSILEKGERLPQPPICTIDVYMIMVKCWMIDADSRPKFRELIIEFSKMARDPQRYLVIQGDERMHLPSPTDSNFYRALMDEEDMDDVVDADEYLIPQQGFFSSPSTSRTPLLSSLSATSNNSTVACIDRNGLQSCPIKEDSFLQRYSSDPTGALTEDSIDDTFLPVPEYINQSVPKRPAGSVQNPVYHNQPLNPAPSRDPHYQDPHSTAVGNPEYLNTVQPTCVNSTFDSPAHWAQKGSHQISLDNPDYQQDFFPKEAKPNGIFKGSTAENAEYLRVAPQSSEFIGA
Sequence of Receptor tyrosine-protein kinase erbB-2 (P04626 whole entry, the tested form may be a part): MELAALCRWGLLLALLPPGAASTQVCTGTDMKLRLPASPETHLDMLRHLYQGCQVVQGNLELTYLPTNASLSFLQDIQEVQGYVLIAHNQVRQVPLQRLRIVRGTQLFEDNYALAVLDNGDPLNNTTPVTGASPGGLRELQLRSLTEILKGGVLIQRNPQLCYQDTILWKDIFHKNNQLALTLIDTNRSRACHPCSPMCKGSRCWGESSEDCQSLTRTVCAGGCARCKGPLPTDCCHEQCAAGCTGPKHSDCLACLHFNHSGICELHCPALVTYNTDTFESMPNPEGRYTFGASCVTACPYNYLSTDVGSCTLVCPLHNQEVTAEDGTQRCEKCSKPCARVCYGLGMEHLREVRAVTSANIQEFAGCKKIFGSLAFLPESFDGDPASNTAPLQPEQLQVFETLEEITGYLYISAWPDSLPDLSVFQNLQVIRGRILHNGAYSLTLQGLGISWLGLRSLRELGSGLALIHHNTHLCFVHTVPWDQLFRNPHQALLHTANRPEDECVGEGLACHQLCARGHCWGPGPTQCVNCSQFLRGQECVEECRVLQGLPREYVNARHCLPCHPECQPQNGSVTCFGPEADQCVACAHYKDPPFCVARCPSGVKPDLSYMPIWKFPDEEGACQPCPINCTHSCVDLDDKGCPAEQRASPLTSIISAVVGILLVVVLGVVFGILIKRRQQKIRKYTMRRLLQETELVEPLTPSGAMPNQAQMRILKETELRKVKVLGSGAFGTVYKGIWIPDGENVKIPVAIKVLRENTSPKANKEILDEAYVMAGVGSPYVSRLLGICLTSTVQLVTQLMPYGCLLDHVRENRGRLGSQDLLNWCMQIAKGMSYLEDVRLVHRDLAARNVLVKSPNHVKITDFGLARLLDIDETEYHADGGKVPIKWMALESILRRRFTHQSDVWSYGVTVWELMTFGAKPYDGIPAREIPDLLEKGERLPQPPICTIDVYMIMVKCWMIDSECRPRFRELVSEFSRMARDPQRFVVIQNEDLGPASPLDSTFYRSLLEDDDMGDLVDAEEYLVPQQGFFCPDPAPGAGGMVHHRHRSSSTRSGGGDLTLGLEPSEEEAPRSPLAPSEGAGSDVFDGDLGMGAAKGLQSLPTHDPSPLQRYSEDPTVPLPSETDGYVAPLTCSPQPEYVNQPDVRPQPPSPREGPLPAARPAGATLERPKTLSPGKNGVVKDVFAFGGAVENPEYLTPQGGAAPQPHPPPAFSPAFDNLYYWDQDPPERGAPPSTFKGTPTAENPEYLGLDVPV
Sequence of Epidermal growth factor receptor (Homo sapiens, UniProt P00533, T790M) (P00533 25-1210 T790M limits assumed): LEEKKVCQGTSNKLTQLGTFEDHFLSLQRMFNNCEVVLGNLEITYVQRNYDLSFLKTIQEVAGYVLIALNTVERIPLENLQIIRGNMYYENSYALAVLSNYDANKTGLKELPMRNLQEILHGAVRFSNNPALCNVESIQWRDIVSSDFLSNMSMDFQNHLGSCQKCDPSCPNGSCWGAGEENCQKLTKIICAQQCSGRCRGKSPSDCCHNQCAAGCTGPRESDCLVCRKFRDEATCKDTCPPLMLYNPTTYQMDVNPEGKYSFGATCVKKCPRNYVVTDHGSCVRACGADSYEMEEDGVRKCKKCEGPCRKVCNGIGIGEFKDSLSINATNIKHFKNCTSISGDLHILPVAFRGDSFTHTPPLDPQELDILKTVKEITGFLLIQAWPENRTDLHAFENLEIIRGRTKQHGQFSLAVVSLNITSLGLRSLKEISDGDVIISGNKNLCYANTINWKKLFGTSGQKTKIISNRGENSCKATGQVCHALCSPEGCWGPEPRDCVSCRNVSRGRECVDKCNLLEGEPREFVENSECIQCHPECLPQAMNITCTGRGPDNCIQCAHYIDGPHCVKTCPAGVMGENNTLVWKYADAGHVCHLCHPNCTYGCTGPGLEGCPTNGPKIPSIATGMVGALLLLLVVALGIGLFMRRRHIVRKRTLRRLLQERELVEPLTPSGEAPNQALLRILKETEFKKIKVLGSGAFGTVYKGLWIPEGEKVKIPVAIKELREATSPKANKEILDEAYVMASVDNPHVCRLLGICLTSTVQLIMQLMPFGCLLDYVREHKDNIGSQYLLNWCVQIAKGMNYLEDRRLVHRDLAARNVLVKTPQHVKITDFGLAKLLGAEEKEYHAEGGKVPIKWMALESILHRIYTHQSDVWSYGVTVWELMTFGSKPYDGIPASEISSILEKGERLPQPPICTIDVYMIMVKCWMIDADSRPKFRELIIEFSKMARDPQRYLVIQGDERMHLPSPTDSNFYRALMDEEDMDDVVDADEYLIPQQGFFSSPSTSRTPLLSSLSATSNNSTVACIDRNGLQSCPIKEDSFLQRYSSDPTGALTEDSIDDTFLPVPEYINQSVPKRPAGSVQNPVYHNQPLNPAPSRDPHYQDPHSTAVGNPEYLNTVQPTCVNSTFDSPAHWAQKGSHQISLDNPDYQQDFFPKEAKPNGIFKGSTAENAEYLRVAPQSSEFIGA

As to `CS(=O)(=O)CCNCc1ccc(-c2ccc3ncnc(Nc4ccc(OCc5cccc(F)c5)c(Cl)c4)c3c2)o1` [LAPATINIB], the pIC50 is 5.69 in [1] and 5.44 in [2]. Besides, the outcome in data set [3] was Active. Also, the result in data set [4] was inactive. Also, the figures for the Activity in [5] and in data set [7] were 5.73% and 52.04%, respectively. The inhibition at 72 h, 1 µM in [6] turned out to be 35%.

Regarding `COc1cc2ncnc(Nc3cccc(F)c3)c2cc1OCCCN1CCNCCNCC1`, the pIC50 in data set [8] is 5.10; in data set [2], less than 4.30.

For the molecule `CCc1cc(Br)ccc1Nc1ncnc2cc(OC)c(OCCCN3CCNCCNCC3)cc12`, the pIC50 in [8] was 4.73; in data set [2], less than 4.30.

On to `COc1cc2ncnc(Nc3ccc(F)c(Cl)c3)c2cc1OCCCN1CCNCCNCC1`, for which the figures for the pIC50 in data set [8], in data set [2] and in data set [9] were 5.88, less than 4.30 and 8.08, respectively.

On to `COc1cc2ncnc(Nc3cccc(Br)c3)c2cc1OCCCN1CCNCCNCCNCC1`, for which the pIC50 in data set [8] was 5.98; in data set [2], 4.83.

Take `COc1cc2ncnc(Nc3ccc(Cl)c(C(F)(F)F)c3)c2cc1OCCCN1CCNCCNCCNCC1`: the pIC50 was 5.77 in data set [8] and 5.27 in [2].

With `COc1cc2ncnc(Nc3ccc(Cl)cc3Cl)c2cc1OCCCN1CCNCCNCC1`, the pIC50 in [8] was 5.39; in [2], 4.35.

For `COc1cc2ncnc(Nc3cccc(I)c3)c2cc1OCCCN1CCNCCNCCNCC1`, the results for the pIC50 in data set [8] and in [2] were 5.60 and 4.84, respectively.

Take `COc1cc2ncnc(Nc3ccc(F)c(Br)c3)c2cc1OCCCN1CCNCCNCC1`: the figures for the pIC50 in data set [8] and in data set [2] were 5.97 and 4.47, respectively.

Regarding `COc1cc2ncnc(Nc3cccc(Cl)c3)c2cc1OCCCN1CCNCCNCC1`, the values for the pIC50 in data set [8] and in [2] were 5.95 and less than 4.30, respectively.

Regarding `COc1cc2ncnc(Nc3ccc(C#N)cc3F)c2cc1OCCCN1CCNCCNCCNCC1`, the pIC50 in data set [8] was 5.20; in data set [2] it was less than 4.30.

For `COc1cc2ncnc(Nc3ccc(F)c(Br)c3)c2cc1OCCCN1CCNCCNCCNCC1`, the pIC50 in data set [8] was 5.80; in data set [2], 4.93.

For `COc1cc2ncnc(Nc3ccc(OCc4cccc(F)c4)c(Cl)c3)c2cc1OCCCN1CCNCCNCC1`, the outcome in [10] and in data set [12] was Active. In addition, the negative-log IC50 (pIC50) in data set [8] was 6.35; in [2], 5.14; in data set [11] it was 7.39; in data set [13], 8.02; in data set [9], 9.52. In addition, the outcome in [4] was inactive.

`COc1cc2ncnc(Nc3ccc(F)c(Cl)c3)c2cc1OCCCN1CCOCC1` [GEFITINIB]: in data set [10], the result was Active. For the same molecule, the results for the Activity result in [14], in [5] and in [7] were “Non-Toxic”, 7.05% and 20.72%, respectively. In addition, the outcome in data set [4] was inactive.

`COc1cccc(Nc2ncnc3cc(OC)c(OCCCN4CCNCCNCC4)cc23)c1`: the pIC50 in data set [8] is 5.07; in [2] it was less than 4.30.

Turning to `COc1cc2ncnc(Nc3cccc(I)c3)c2cc1OCCCN1CCNCCNCC1`, the pIC50 in [8] is 5.65; in data set [2], 4.58.

`COc1cc2ncnc(Nc3ccc(Br)cc3F)c2cc1OCCCN1CCNCCNCC1`: the values for the pIC50 in data set [8], in data set [2] and in [9] were 6.25, 4.79 and 7.55, respectively.

With `COc1cc2ncnc(Nc3cccc(C(F)(F)F)c3)c2cc1OCCCN1CCNCCNCCNCC1`, the results for the pIC50 in [8] and in data set [2] were 5.71 and 4.80, respectively.

On to `C#Cc1cccc(Nc2ncnc3cc(OC)c(OCCCN4CCNCCNCCNCC4)cc23)c1`, for which the pIC50 in data set [8] was 5.95; in [2] it was 4.54.

Turning to `C#Cc1cccc(Nc2ncnc3cc(OC)c(OCCCN4CCNCCNCC4)cc23)c1`, the results for the pIC50 in [8] and in data set [2] were 5.65 and less than 4.30, respectively.

As for `COc1cc2ncnc(Nc3ccc(C#N)cc3F)c2cc1OCCCN1CCNCCNCC1`, the pIC50 in data set [8] is 4.90; in data set [2], less than 4.30.

In the case of `COc1cccc(Nc2ncnc3cc(OC)c(OCCCN4CCNCCNCCNCC4)cc23)c1`, the pIC50 was 5.49 in data set [8] and less than 4.30 in [2].

Turning to `COc1cc2ncnc(Nc3cccc(F)c3)c2cc1OCCCN1CCNCCNCCNCC1`, the values for the pIC50 in data set [8] and in [2] were 5.73 and less than 4.30, respectively.

Consider `COc1cc2ncnc(Nc3cccc(C(F)(F)F)c3)c2cc1OCCCN1CCNCCNCC1`, for which the pIC50 in data set [8] was 5.81; in [2] it was 4.43.

On to `COc1cc2ncnc(Nc3ccc(OCc4cccc(F)c4)c(Cl)c3)c2cc1OCCCN1CCNCCNCCNCC1`, for which the pIC50 in data set [1] was 5.56; in [8] it was 6.02; in [2], 5.47; in data set [11], 7.78; in [13] it was 8.68; in [9], 8.85. Also, the result in data set [15], in data set [10] and in [20] was Active. The Activity is 54.62% in [16]; 4.36% in [17]; 6.25% in data set [18]; “Dose-dependent effect” in data set [19]; “Non-Toxic” in [14]; 7.94% in data set [5]. For the same molecule, the Activity in [22] is given as 11.16%; in data set [7] it was 81.53%. Moreover, in data set [4], the result was inactive. Moreover, in data set [21], the inhibition in vivo at 30 mg/kg was 44.2%. Also, the inhibition at 72 h, 1 µM in [6] was 37.6%.

Take `COc1cc2ncnc(Nc3ccc(Cl)cc3Cl)c2cc1OCCCN1CCNCCNCCNCC1`: the pIC50 in [8] was 5.36; in [2], 4.62.

With `COc1cc2ncnc(Nc3ccc(Cl)c(C(F)(F)F)c3)c2cc1OCCCN1CCNCCNCC1`, the negative-log IC50 (pIC50) was 5.53 in [8] and 5.21 in data set [2].

For the molecule `COc1cc2ncnc(Nc3ccc(F)c(Cl)c3)c2cc1OCCCN1CCNCCNCCNCC1`, the negative-log IC50 (pIC50) was 6.00 in [8], 4.69 in data set [2] and 8.18 in [9].

For the molecule `COc1cc2ncnc(Nc3cccc(Cl)c3)c2cc1OCCCN1CCNCCNCCNCC1`, the pIC50 in [8] is 5.85; in data set [2], 4.57.

On to `CCc1cc(Br)ccc1Nc1ncnc2cc(OC)c(OCCCN3CCNCCNCCNCC3)cc12`, for which the pIC50 in [8] was 5.25; in data set [2], less than 4.30.

As for `COc1cc2ncnc(Nc3ccc(Br)cc3F)c2cc1OCCCN1CCNCCNCCNCC1`, the figures for the pIC50 in data set [8] and in [2] were 5.74 and 4.82, respectively.

As to `COc1cc2ncnc(Nc3cccc(Br)c3)c2cc1OCCCN1CCNCCNCC1`, the pIC50 in data set [8] is 5.63; in [2] it was 4.47.
